{"source": "ChEMBL document CHEMBL1152868", "about": "“Activation of aldehyde dehydrogenase-2 reduces ischemic damage to the heart” (Science, 2008)", "key": {"Rattus norvegicus [1]": {"system": "Rattus norvegicus", "assay": "Cardiac protection in Wistar rat assessed as decrease in infarct size at 5 ug/min/kg for 13 hrs prolonged treatment terminated 3 hrs before ischemia", "assay_type": "functional", "design": "scale not given: the % may be the effect or the level left"}, "Rattus norvegicus [2]": {"system": "Rattus norvegicus", "assay": "Reduction of cardiac damage in acute myocardial infarction Wistar rat model assessed as decrease in myocardial infarction at 8.5 mg/kg treated 5 mins before ischemia by TTC staining", "assay_type": "functional, Myocardium", "design": "scale not given: the % may be the effect or the level left", "method_in_brief": "(§1)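 In vivo: 8.5 mg/kg injected into left ventricle five minutes before ischemia; 35 min ischemia then 60 min reperfusion; infarct size of left ventricular free wall expressed as percent, n=7.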"}, "[3]": {"target": "T1, Aldehyde dehydrogenase, mitochondrial (Homo sapiens) (UniProt P05091)", "T1 sequence (whole entry)": "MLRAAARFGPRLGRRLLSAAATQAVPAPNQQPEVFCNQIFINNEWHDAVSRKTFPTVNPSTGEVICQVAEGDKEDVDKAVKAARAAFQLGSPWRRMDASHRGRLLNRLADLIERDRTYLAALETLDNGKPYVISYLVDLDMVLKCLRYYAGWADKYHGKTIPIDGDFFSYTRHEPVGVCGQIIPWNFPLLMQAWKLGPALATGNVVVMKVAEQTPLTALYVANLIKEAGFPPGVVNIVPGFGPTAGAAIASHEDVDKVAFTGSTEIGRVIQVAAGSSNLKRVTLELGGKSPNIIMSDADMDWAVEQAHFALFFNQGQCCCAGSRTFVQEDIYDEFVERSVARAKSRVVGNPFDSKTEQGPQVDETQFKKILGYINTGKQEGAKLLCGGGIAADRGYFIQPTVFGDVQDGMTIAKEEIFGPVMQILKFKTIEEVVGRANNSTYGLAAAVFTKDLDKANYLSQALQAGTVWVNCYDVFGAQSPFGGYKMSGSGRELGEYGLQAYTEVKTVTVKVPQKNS", "assay": "Increase in wild type human recombinant ALDH2*1/*1 homotetramer activity expressed in Escherichia coli BL21 cells using wild type allele relative to basal activity", "method_in_brief": "(§2)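 Recombinant human ALDH2 proteins (wild type, heterozygous and homozygous mutant forms), 20μg each, assayed for enzymatic activity with 100 μM activator present; activity expressed as percent of untreated control; n=3.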"}, "[4]": {"target": "T1, Aldehyde dehydrogenase, mitochondrial (Homo sapiens)", "assay": "Activation of human ALDH2 assessed as phosphorylated enzyme at 20 uM in absence of rat PKCepsilon by spectrophotometry"}, "[5]": {"target": "T1, Aldehyde dehydrogenase, mitochondrial (Homo sapiens)", "assay": "Activation of human ALDH2 assessed as phosphorylated enzyme at 20 uM in presence of rat PKCepsilon by spectrophotometry"}, "Heart [6]": {"system": "Heart", "assay": "Ex vivo cardiac protection in Langendorff perfused Wistar rat heart assessed decrease in myocardial infarct size at 20 uM treated […] ischemia followed by 60 mins reperfusion by TTC staining", "assay_type": "functional", "design": "scale not given: the % may be the effect or the level left", "method_in_brief": "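Langendorff-perfused rat hearts pretreated 10 min with 20 μM drug or vehicle, then 35 min ischemia and 60 min reperfusion. Infarct size assessed by TTC staining of cross-sectional slices; n=7 hearts per group.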"}, "Rattus norvegicus [7]": {"system": "Rattus norvegicus", "assay": "Reduction of cardiac damage in acute myocardial infarction Wistar rat model assessed as decrease in infarct size at 8.5 mg/kg treated before left anterior descending coronary artery ligation measured after 35 mins of ischemia followed by 60 mins reperfusion by TTC staining", "assay_type": "functional, Myocardium", "design": "scale not given: the % may be the effect or the level left", "method_in_brief": "as §1"}, "Rattus norvegicus [8]": {"system": "Rattus norvegicus", "assay": "Induction of cell-stress in Wistar rat heart assessed as JNK activation at 8.5 mg/kg after ischemia followed by reperfusion by occluding left anterior descending coronary artery ligation for 35 mins by Western blot analysis", "assay_type": "functional, organism-based", "design": "dose 8.5 mg/kg", "method_in_brief": "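In vivo rat model: 8.5 mg/kg given into the left ventricle five minutes before 35 min ischemia, followed by 60 min reperfusion.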"}, "Rattus norvegicus [9]": {"system": "Rattus norvegicus", "assay": "Induction of cell-stress in Wistar rat heart assessed as JNK activation at 8.5 mg/kg after 5 mind by Western blot analysis", "assay_type": "functional, organism-based", "design": "dose 8.5 mg/kg"}, "[10]": {"assay": "Effect on alcohol dehydrogenase 1 activity at 100 uM"}, "[11]": {"target": "T2, Aldehyde dehydrogenase 1A1 (Homo sapiens) (UniProt P00352)", "T2 sequence (whole entry)": "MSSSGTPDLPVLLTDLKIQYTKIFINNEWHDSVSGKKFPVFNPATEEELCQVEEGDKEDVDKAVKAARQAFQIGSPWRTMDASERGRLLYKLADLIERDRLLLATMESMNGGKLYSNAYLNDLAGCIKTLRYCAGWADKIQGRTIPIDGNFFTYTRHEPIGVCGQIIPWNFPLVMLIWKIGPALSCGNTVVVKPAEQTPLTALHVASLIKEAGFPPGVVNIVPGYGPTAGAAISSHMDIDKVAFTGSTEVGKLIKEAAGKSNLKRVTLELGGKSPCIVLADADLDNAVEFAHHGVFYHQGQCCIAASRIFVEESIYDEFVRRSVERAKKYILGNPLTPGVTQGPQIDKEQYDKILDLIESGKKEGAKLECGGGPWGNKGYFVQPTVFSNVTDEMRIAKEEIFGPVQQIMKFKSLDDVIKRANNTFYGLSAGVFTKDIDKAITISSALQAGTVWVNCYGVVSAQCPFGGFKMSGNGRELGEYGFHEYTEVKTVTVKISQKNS", "assay": "Effect on human recombinant his-tagged cytosolic ALDH1A1 activity expressed in Escherichia coli BL21 cells at 100 uM"}, "[12]": {"target": "T3, Aldehyde dehydrogenase X, mitochondrial (Homo sapiens) (UniProt P30837)", "T3 sequence (whole entry)": "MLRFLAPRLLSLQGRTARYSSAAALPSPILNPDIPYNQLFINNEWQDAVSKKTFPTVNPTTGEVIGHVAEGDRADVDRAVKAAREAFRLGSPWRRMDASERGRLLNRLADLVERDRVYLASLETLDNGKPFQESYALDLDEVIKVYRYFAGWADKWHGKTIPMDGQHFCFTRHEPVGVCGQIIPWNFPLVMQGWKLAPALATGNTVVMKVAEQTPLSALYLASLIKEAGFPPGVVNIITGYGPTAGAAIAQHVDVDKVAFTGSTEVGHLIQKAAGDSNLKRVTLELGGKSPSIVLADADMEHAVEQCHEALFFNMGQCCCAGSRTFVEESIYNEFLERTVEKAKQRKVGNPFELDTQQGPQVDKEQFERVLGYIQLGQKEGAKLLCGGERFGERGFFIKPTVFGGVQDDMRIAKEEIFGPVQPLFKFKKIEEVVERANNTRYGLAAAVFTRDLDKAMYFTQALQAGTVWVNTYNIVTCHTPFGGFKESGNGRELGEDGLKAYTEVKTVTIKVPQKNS", "assay": "Effect on human recombinant his-tagged mitochondrial ALDH5 activity expressed in Escherichia coli BL21 cells at 100 uM"}, "[13]": {"target": "T1, Aldehyde dehydrogenase, mitochondrial (Homo sapiens)", "assay": "Activation of wild type human recombinant ALDH2*1 expressed Escherichia coli BL21 cells at 10 uM relative to control"}, "BL21 [14]": {"system": "BL21", "assay": "Activation of human recombinant ALDH2*2 E487K mutant expressed Escherichia coli BL21 cells at 10 uM relative to control"}, "BL21 [15]": {"system": "BL21", "assay": "Increase in human recombinant ALDH2*2 E487K mutant activity expressed in Escherichia coli BL21 cells", "method_in_brief": "as §2"}, "Rattus norvegicus [16]": {"system": "Rattus norvegicus", "assay": "Toxicity in Wistar rat assessed as histopathology at 6 mg/kg/day for 1 week", "assay_type": "organism-based", "conditions": "in vivo, 168 h"}, "Rattus norvegicus [17]": {"system": "Rattus norvegicus", "assay": "Toxicity in Wistar rat assessed as blood parameters at 6 mg/kg/day for 1 week", "assay_type": "organism-based", "conditions": "in vivo, 168 h"}, "BL21 [18]": {"system": "BL21", "assay": "Increase in human recombinant ALDH2*1/*2 E487K mutant heterotetramer activity expressed in Escherichia coli BL21 cells using wild type and mutant allele", "method_in_brief": "as §2"}, "Heart [19]": {"system": "Heart", "assay": "Ex vivo cardiac protection in Langendorff perfused Wistar rat heart assessed decrease of CPK release at 20 uM treated 35 mins before ischemia followed by 60 mins reperfusion", "assay_type": "functional", "design": "scale not given: the % may be the effect or the level left"}, "[20]": {"target": "T4, Aldehyde dehydrogenase, mitochondrial (Rattus norvegicus) (UniProt P11884)", "T4 sequence (whole entry)": "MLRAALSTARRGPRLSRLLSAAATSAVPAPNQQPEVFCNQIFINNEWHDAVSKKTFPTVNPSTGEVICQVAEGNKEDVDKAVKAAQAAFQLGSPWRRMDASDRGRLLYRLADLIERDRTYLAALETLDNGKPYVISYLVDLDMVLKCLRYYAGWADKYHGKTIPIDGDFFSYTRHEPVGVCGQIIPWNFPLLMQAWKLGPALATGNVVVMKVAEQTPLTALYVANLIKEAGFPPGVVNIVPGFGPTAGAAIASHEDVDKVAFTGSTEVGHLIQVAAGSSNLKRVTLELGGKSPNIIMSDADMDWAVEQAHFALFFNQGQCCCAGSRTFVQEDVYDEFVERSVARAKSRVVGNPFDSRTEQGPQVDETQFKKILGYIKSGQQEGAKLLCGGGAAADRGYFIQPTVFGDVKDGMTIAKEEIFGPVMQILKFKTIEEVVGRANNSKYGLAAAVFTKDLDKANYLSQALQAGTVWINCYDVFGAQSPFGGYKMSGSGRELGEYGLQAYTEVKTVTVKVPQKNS", "assay": "Induction of ALDH2 activity in langendorff perfused ischemic Wistar rat heart homogenate assessed as NADH level in per mg of protein at 1 uM after 10 mins by spectrophotometry", "assay_type": "tissue-based", "method_in_brief": "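Rat hearts on a Langendorff apparatus perfused with oxygenated Krebs-Henseleit buffer containing 1μM εPKC agonist peptide for 10 min, then subjected to ischemia; ALDH activity measured in heart homogenates.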"}, "Heart [21]": {"system": "Heart", "assay": "Cardiac protection in Langendorff perfused ischemic Wistar rat heart assessed as reduction of infarct size at 1 uM for 10 mins by TTC staining", "assay_type": "functional", "design": "scale not given: the % may be the effect or the level left"}}, "note": "Calls of active or inactive are those of the source. No cut-off for these calls is given here.", "data": [{"compound": "O=[N+]([O-])OCC(CO[N+](=O)[O-])O[N+](=O)[O-]", "note": "[NITROGLYCERIN]", "values": [{"measurement": "Activity", "setting": "Rattus norvegicus [1]", "value": 33, "unit": "%"}]}, {"compound": "O=C(NCc1ccc2c(c1)OCO2)c1c(Cl)cccc1Cl", "values": [{"measurement": "Activity", "setting": "Rattus norvegicus [2]", "value": 60, "unit": "%"}, {"measurement": "fold change (FC)", "setting": "[3]", "value": 2.1}, {"measurement": "Activity", "setting": "[4]", "value": 90, "unit": "%"}, {"measurement": "Activity", "setting": "[5]", "value": 100, "unit": "%"}, {"measurement": "Activity", "setting": "Heart [6]", "value": 26, "unit": "%"}, {"measurement": "Activity", "setting": "Rattus norvegicus [7]", "value": 43, "unit": "%"}, {"measurement": "Activity", "setting": "Rattus norvegicus [8]", "value": "inactive"}, {"measurement": "Activity", "setting": "Rattus norvegicus [9]", "value": "inactive"}, {"measurement": "Activity", "setting": "[10]", "value": "inactive"}, {"measurement": "Activity", "setting": "[11]", "value": "inactive"}, {"measurement": "Activity", "setting": "[12]", "value": "inactive"}, {"measurement": "Activity", "setting": "[13]", "value": 65, "unit": "%"}, {"measurement": "Activity", "setting": "BL21 [14]", "value": 900, "unit": "%"}, {"measurement": "fold change (FC)", "setting": "BL21 [15]", "value": 11}, {"measurement": "Activity", "setting": "Rattus norvegicus [16]", "value": "Non-toxic"}, {"measurement": "Activity", "setting": "Rattus norvegicus [17]", "value": "Non-toxic"}, {"measurement": "fold change (FC)", "setting": "BL21 [18]", "value": 2.2}, {"measurement": "Activity", "setting": "Heart [19]", "value": 24, "unit": "%"}]}, {"compound": "O=C(NCc1ccc2c(c1)OCO2)c1ccccc1Br", "values": [{"measurement": "Activity", "setting": "[13]", "value": 56, "unit": "%"}, {"measurement": "Activity", "setting": "BL21 [14]", "value": 550, "unit": "%"}]}, {"compound": "H-HDAPIGYD-OH", "values": [{"measurement": "Activity", "setting": "[20]", "value": 3.2, "unit": "µmol/min"}, {"measurement": "Activity", "setting": "Heart [21]", "value": 23, "unit": "%"}]}, {"compound": "O=C(NCc1ccc2c(c1)OCO2)c1c(F)cccc1F", "values": [{"measurement": "Activity", "setting": "[13]", "value": 41, "unit": "%"}, {"measurement": "Activity", "setting": "BL21 [14]", "value": 330, "unit": "%"}]}]}
